Experimental findings from ChEMBL document CHEMBL1130208, “(1 alpha, 2 beta, 3 beta, 4 alpha)-1,2-bis[N-propyl-N-(4-phenoxybenzyl) amino]carbonyl]cyclobutane-3,4-dicarboxylic acid (A-87049): a novel potent squalene synthase inhibitor” (J Med Chem, 1997) are described below.

In assay [1] the test system is Monkey. Briefly: In vivo percent change of HDL cholesterol in monkeys at 20 mg/kg/day for 5 days dose. It is filed as functional, Cercopithecidae. The essentials:
(§1)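 Cynomolgus monkeys (n = 4) were given 20 mg/kg po daily for 5 days, and controls received vehicle with 0.2% methocel. Animals were fasted overnight before the last dose and bled from the femoral vein 2 h after dosing on day 5, before feeding. Plasma lipids are expressed as % change from pretreatment, with one-sample t-tests.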

Assay [2] deals with Monkey. Briefly: In vivo percent change of total cholesterol in monkeys at 20 mg/kg/day for 5 days dose. The format is functional, Cercopithecidae. The essentials:
as §1

Assay [3] relates to Monkey. In words: In vivo percent change of LDL cholesterol in monkeys at 20 mg/kg/day for 5 days dose. The format is functional, Cercopithecidae. The essentials:
as §1

In assay [4] the target is T1, Squalene synthase (Rattus norvegicus, UniProt Q02769).
T1 sequence (Q02769 whole entry): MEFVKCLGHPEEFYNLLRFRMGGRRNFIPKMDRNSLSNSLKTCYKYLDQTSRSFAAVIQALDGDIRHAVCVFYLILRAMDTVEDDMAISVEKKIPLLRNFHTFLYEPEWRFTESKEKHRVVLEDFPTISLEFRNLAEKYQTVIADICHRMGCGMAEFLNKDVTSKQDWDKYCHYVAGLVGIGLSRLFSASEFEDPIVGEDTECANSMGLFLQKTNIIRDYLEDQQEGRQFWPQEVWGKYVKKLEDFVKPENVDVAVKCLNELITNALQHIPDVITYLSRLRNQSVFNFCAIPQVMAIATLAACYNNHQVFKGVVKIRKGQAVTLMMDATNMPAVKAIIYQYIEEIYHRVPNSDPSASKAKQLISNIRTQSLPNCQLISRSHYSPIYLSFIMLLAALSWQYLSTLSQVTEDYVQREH
In words: In vitro inhibitory activity against Squalene Synthase. An outline of the steps:
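Squalene synthase inhibition measured in a rat liver microsomal enzyme assay.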

Assay [5] concerns Monkey. Briefly: In vivo percent change of total cholesterol in monkeys at 20 mg/kg/day for 5 days dose c. It is filed as functional, Cercopithecidae. The essentials:
as §1

In the case of `CC[C@H](C)C(=O)O[C@H]1C[C@@H](C)C=C2C=C[C@H](C)[C@H](CC[C@@H]3C[C@@H](O)CC(=O)O3)[C@H]21` [LOVASTATIN], the values for the Change in assay [1], in assay [2] and in assay [3] were -12%, -19% and -21%, respectively. `CN(Cc1ccc(OCc2ccccc2)cc1)C(=O)[C@@H]1[C@H](C(=O)O)[C@@H](C(=O)O)[C@H]1C(=O)N(C)Cc1ccc(OCc2ccccc2)cc1`: in assay [4], the IC50 is 10 µM.

In the case of `CCCN(Cc1ccc(Oc2ccccc2)cc1)C(=O)[C@@H]1[C@H](C(=O)O)[C@@H](C(=O)O)[C@H]1C(=O)N(CCC)Cc1ccc(Oc2ccccc2)cc1`, the Change was -12% in assay [5], -4% in assay [1] and -36% in assay [3]. Regarding `CC(C)N(Cc1ccc(Oc2ccccc2)cc1)C(=O)[C@@H]1[C@H](C(=O)O)[C@@H](C(=O)O)[C@H]1C(=O)N(Cc1ccc(Oc2ccccc2)cc1)C(C)C`, the midpoint of inhibition in assay [4], the IC50, lay at 0.14 µM. Still for that read-out and setting: the same measure for `CN(Cc1cccc(Oc2ccccc2)c1)C(=O)[C@@H]1[C@H](C(=O)O)[C@@H](C(=O)O)[C@H]1C(=O)N(C)Cc1cccc(Oc2ccccc2)c1`: 8 µM.

The IC50 is the midpoint of a concentration-inhibition curve.
